# Values joined by “and” are separate entries in the source; they are usually repeats but may differ in a detail not shown here. Equal values may be shown once.
# Assays:
# EGFR = EGFR (Homo sapiens, UniProt P00533); experiment: Kinase inhibition profiling at 100 nmol/L; assay type: biochemical; conditions: read-out: Inhibition at 100 nmol/L
# advanced solid tumors = experiment: Phase I first-in-human study: response; assay type: in vivo
# In short: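 Open-label phase I in patients with refractory advanced solid tumours; oral once daily after overnight fast for 28 days, 1-week observation, then continuous daily dosing; response assessed every 8 weeks by RECIST version 1.0.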
# [1] = test system: IGF‐1‐induced tyrosine phosphorylation of IGF‐R in HT‐29/GFP xenograft; experiment: In vivo signal transduction assay; parameters: species or system mouse; conditions: 40 mg/kg oral, 2 hours before IGF-1
# p381 = experiment: Kinase inhibition profiling at 100 nmol/L; assay type: biochemical, human; conditions: p381, 100 nmol/L
# [2] = molecular target: kinase insert domain receptor (Homo sapiens, UniProt P35968); experiment: Kinase inhibition profiling at 100 nmol/L; assay type: biochemical; conditions: read-out: Inhibition at 100 nmol/L
# Sequence of kinase insert domain receptor (P35968 20-1356): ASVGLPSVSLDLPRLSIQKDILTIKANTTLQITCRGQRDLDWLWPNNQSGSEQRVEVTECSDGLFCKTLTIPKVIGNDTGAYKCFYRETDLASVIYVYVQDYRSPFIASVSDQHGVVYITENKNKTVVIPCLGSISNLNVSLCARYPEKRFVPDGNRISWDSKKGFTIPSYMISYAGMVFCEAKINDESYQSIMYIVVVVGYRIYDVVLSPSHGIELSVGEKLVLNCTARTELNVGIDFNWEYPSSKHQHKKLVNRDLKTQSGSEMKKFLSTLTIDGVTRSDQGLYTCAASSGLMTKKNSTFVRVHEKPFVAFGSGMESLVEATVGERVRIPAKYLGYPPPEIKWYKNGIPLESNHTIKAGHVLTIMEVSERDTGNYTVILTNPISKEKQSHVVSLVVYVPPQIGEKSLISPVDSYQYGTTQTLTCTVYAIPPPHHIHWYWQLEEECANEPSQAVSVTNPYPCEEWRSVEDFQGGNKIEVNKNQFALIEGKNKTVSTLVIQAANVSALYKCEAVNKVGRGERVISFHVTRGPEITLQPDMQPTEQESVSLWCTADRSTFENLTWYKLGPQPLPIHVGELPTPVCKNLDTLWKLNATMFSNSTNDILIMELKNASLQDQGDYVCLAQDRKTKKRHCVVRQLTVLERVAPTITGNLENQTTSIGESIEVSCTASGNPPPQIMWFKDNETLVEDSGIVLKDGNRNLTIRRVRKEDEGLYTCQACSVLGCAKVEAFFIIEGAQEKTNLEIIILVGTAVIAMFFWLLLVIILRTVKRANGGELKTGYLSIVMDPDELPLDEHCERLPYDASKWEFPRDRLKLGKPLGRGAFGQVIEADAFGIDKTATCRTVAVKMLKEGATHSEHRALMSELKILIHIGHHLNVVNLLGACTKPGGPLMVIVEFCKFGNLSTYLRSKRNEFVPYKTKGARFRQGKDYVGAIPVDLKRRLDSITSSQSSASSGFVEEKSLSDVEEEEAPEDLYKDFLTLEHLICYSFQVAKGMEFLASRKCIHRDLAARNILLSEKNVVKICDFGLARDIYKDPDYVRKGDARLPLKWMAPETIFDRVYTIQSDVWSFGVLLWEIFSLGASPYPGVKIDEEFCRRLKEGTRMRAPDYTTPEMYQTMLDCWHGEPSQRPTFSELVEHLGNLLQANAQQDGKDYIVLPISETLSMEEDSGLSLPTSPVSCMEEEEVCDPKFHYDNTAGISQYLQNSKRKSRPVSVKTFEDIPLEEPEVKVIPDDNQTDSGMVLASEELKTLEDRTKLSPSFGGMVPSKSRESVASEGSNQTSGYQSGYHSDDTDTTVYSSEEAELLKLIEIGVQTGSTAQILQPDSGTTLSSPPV
# [3] = Plasma protein binding, equilibrium dialysis; assay type: in vitro ADME; conditions: human, pH 7.2
# Jak2 = Jak2 (Homo sapiens, UniProt O60674); experiment: Kinase inhibition profiling at 100 nmol/L; assay type: biochemical
# Sequence of Jak2 (O60674 whole entry): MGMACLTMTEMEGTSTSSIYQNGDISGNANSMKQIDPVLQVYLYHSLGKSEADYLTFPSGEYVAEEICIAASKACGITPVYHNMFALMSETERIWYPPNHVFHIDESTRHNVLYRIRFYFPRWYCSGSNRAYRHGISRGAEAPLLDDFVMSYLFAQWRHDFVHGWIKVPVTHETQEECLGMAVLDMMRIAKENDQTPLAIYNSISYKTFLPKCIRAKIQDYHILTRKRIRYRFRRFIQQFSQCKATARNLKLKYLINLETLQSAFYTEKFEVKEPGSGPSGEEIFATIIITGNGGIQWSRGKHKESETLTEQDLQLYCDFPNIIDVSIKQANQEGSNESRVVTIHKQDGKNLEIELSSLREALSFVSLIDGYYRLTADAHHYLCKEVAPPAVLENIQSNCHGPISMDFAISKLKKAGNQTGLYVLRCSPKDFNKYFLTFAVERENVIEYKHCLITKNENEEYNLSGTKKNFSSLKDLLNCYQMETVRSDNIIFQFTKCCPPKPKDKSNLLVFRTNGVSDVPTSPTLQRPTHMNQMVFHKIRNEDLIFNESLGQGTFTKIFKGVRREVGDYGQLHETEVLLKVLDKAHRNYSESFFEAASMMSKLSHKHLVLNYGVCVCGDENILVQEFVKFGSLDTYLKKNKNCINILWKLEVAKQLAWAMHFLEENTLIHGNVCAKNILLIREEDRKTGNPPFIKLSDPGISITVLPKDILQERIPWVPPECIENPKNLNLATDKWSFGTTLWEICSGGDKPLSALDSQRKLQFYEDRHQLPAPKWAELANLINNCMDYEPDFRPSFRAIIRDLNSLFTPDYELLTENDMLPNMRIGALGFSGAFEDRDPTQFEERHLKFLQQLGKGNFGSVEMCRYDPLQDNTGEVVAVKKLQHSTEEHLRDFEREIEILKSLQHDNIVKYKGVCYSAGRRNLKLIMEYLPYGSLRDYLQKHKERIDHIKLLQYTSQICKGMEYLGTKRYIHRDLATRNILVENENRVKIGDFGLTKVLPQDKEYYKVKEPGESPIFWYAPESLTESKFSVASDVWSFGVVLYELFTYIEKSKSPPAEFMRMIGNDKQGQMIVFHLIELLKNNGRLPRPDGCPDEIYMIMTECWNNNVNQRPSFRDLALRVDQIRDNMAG
# Btc = experiment: Kinase inhibition profiling at 100 nmol/L; assay type: biochemical, human
# [4] = test system: phosphorylation of Erk in HT‐29/GFP cells; experiment: In vitro signal transduction assay; assay type: cell-based, human; conditions: up to 30 nmol/L
# In short: (§1)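 HT-29/GFP colon cancer cells in culture exposed to test compound, then stimulated with human IGF-1 or human insulin; receptor tyrosine phosphorylation and downstream signalling assessed across a concentration series.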
# IGF‐1R = IGF‐1R (Homo sapiens, UniProt P08069); experiment: Kinase inhibition profiling at 100 nmol/L; assay type: biochemical; conditions: read-out: Inhibition at 100 nmol/L
# [5] = Pharmacokinetic study in mice, single oral dose; assay type: in vivo, mouse; conditions: for Mean area under the plasma concentration–time curve from time 0 to 24 h / Mean maximum plasma concentration: male SCID mice
# In short: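 Single oral dose of 2, 10 or 20 mg/kg to male mice; plasma sampled over 0–24 h; Cmax, Tmax, elimination half-life and AUC0–24 reported as mean ± SD, n = 3.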
# SCID mice = experiment: Hyperglycemia and hyperinsulinemia in mice; assay type: in vivo, mouse; conditions: oral 10, 20, 40, 80 mg/kg
# [6] = test system: panel of human malignant cell lines; experiment: Correlation of antiproliferative activity with anti‐IGF‐1 antibody KM1468; assay type: cell-based; conditions: range of human malignant cell lines (Fig. S1a)
# [7] = test system: IGF‐1‐induced tyrosine phosphorylation of IGF‐1R in HT‐29/GFP cells; experiment: In vitro signal transduction assay; assay type: cell-based, human; conditions: 30 nmol/L, 2 hours
# In short: as §1
# [8] = test system: non‐human primate, rodent; conditions: ref Kyowa Hakko Kirin Co., Tokyo, unpublished data; cited from earlier work
# [9] = test system: human sarcoma cell lines bearing the EWS/FLI‐1 chromosome translocation (TC‐71, SK‐N‐MC, SK‐ES‐1); experiment: Anti-proliferative activity; assay type: cell-based; conditions: 72 h
# [10] = Phase I first-in-human study: pharmacokinetics; assay type: in vivo; conditions: for half-life / concentration at 1 day / concentration at 28 day / Cmax / Tmax / Vd/F: human, plasma; for Cmax: C max; for Tmax: T max; for Vd/F: VZ/F
# [11] = ref Kyowa Hakko Kirin Co., Ltd, Tokyo, unpublished data; cited from earlier work
# [12] = test system: phosphorylation of AKT in HT‐29/GFP cells; experiment: In vitro signal transduction assay; assay type: cell-based, human; conditions: same concentration ranges (up to 30 nmol/L)
# In short: as §1
# AurB = AurB (Homo sapiens, UniProt Q96GD4); experiment: Kinase inhibition profiling at 100 nmol/L; assay type: biochemical; conditions: read-out: Inhibition at 100 nmol/L
# Met = Met (Homo sapiens, UniProt P08581); experiment: Kinase inhibition profiling at 100 nmol/L; assay type: biochemical; conditions: read-out: Inhibition at 100 nmol/L
# AurA = AurA (Homo sapiens, UniProt O14965); experiment: Kinase inhibition profiling at 100 nmol/L; assay type: biochemical
# Sequence of AurA (O14965 whole entry): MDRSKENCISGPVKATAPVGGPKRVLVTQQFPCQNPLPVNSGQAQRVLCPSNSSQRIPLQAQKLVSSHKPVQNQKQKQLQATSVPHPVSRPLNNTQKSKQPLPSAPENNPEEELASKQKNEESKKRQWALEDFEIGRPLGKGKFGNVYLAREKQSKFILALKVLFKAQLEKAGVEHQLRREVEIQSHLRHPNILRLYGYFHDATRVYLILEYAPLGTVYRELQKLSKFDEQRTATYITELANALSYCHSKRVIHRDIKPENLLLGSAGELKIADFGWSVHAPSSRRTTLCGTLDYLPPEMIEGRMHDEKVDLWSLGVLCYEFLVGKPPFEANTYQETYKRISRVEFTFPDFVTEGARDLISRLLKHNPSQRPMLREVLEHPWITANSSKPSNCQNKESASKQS
# [13] = molecular target: fms‐like tyrosine kinase‐3 (Homo sapiens, UniProt P36888); experiment: Kinase inhibition profiling at 100 nmol/L; assay type: biochemical; conditions: read-out: Inhibition at 100 nmol/L
# Sequence of fms‐like tyrosine kinase‐3 (P36888 27-993): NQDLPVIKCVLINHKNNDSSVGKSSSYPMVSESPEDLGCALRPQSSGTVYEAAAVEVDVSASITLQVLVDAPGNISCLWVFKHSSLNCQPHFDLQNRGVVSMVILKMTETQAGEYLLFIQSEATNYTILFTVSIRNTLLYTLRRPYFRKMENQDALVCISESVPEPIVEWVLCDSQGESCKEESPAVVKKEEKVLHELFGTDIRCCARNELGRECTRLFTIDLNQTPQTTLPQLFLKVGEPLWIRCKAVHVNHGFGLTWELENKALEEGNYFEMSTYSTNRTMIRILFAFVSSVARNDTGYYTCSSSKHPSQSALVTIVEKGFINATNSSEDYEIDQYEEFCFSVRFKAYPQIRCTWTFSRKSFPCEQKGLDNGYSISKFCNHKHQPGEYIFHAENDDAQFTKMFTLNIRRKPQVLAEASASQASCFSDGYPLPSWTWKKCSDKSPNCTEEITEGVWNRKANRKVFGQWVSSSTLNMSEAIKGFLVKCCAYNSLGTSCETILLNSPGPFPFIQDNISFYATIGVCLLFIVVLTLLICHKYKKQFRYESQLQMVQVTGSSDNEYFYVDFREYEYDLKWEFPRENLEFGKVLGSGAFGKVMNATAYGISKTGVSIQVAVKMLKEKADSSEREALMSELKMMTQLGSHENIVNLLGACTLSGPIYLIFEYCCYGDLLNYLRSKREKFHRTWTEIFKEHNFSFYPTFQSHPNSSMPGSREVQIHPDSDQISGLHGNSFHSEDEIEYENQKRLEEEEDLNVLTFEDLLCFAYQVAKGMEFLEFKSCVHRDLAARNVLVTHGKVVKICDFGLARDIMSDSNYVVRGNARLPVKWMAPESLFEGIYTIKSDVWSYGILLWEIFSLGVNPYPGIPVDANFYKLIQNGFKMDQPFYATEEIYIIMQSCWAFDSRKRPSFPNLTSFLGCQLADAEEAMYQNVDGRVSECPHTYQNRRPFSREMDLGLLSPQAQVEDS
# [14] = male, SCID, mouse, plasma, po, 20 mg/kg
# [15] = po, 37.5 mg/day, patients, oral 37.5 mg/day, Day 1 (n = 7), mean ± SD
# [16] = po, 37.5 mg/day, patients, oral 37.5 mg/day, Day 28 (n = 5), mean ± SD
# [17] = patients, oral 37.5 mg/day, Day 28 (n = 5), mean ± SD
# [18] = patients, oral 50 mg/day, Day 28 (n = 4), mean ± SD
# Sequence of EGFR (P00533 25-1210): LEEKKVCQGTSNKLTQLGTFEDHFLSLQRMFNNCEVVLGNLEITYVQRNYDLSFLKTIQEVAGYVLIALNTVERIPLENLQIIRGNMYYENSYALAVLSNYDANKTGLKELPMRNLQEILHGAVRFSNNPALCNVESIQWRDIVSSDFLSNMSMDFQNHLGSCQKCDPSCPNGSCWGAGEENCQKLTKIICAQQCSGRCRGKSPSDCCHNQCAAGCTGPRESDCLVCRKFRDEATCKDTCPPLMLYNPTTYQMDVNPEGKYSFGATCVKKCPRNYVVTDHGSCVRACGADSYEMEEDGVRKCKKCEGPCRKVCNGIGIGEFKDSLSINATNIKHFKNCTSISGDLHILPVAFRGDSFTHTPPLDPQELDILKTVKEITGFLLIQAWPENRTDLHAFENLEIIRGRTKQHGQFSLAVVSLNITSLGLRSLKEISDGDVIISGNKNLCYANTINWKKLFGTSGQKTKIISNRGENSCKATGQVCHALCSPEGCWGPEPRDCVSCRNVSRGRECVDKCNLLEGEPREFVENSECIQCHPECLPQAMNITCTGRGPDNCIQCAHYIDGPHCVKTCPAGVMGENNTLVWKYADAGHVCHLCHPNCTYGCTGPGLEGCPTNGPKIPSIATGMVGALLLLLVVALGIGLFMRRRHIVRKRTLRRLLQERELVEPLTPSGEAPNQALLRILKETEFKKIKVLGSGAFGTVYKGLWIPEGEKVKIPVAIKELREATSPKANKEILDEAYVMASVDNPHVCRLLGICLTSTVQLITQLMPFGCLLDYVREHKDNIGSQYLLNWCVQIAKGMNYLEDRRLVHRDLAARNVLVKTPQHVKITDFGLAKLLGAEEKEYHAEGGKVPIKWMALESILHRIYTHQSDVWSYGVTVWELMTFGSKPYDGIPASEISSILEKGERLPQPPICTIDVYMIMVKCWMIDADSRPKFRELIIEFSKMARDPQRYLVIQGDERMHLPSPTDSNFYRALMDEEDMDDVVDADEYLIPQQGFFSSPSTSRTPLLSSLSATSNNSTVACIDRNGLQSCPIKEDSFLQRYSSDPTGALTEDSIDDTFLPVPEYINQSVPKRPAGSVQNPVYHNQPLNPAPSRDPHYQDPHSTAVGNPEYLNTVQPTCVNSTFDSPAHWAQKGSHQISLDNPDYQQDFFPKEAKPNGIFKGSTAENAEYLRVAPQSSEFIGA
smiles,measurement,setting,value
Cc1ccsc1C(=O)Nc1cc(CN2CCN(C(=O)CO)CC2)ccc1/C=C/c1n[nH]c2ccccc12 [KW‐2450],inhibition at 0.1 µM,EGFR,2.5%
same,Median progression‐free survival,advanced solid tumors; 37.5 mg/day,65.0 days
same,Patients with stable disease,advanced solid tumors; 37.5 mg/day,1 n
same,Median progression‐free survival,advanced solid tumors; 50 mg/day,141 days
same,Patients with stable disease,advanced solid tumors; 50 mg/day,3 n
same,Complete or partial responses,advanced solid tumors; 10 patients evaluable for response,no complete or partial responses
same,Patients with stable disease,"advanced solid tumors; 10 patients evaluable for response, both doses",40%
same,Median progression‐free survival,advanced solid tumors; overall,66.5 days
same,Inhibition of in vivo IGF‐1‐induced tyrosine phosphorylation of IGF‐R,[1],inhibited
same,Inhibition at 100 nmol/L,p381,–2.5%
same,inhibition at 0.1 µM,[2],> 90%
same,fraction unbound at 6 h,[3],0.009 to 0.016
same,Inhibition at 100 nmol/L,"Jak2; Jak2, 100 nmol/L",93.4%
same,inhibition at 0.1 µM,"Jak2; read-out: Inhibition at 100 nmol/L, Jak2, 100 nmol/L",> 90%
same,Inhibition at 100 nmol/L,Btc,63.2%
same,Inhibitory activity against phosphorylation of Erk,[4],without any inhibitory activity
same,inhibition at 0.1 µM,IGF‐1R,94.1%
same,Mean area under the plasma concentration–time curve from time 0 to 24 h,[5]; oral 2 mg/kg,136 ng/h/mL
same,Mean maximum plasma concentration,[5]; oral 2 mg/kg,37.4 ng/mL
same,Mean area under the plasma concentration–time curve from time 0 to 24 h,[5]; oral 10 mg/kg,1320 ng/h/mL
same,Mean maximum plasma concentration,[5]; oral 10 mg/kg,568 ng/mL
same,Mean area under the plasma concentration–time curve from time 0 to 24 h,[5]; oral 20 mg/kg,3190 ng/h/mL
same,Mean maximum plasma concentration,[5]; oral 20 mg/kg,1510 ng/mL
same,Tmax,[5]; [14],0.25 to 1 h
same,half-life,[5]; [14],3.71 to 3.99 h
same,Plasma glucose level,SCID mice,elevated levels
same,Plasma insulin level,SCID mice,elevated levels
same,Correlation of degree of in vitro inhibition with that induced by anti‐IGF‐1 antibody KM1468,[6],highly correlated
same,Inhibition of IGF‐1‐induced tyrosine phosphorylation of IGF‐1R,[7],complete inhibition
same,Hyperglycemia at pharmacologically active (lower) doses,[8],hyperglycemia induced
same,GI50,[9],3.2 to 11 nM
same,half-life,"[10]; oral, 50 mg, Mean elimination half‐life, range across dose levels and day measured, patients, 37.5 and 50 mg, days 1 and 28",9.74 to 13 h
same,concentration at 1 day,"[10]; po, 37.5 mg/day",608 ng/mL
same,concentration at 28 day,"[10]; po, 37.5 mg/day",890 ng/mL
same,Cmax,[10]; [15],2330 ± 921 ng/mL
same,Cmax,[10]; [16],2370 ± 1010 ng/mL
same,Tmax,[10]; [15],2.29 ± 0.95 h
same,Tmax,[10]; [16],1.99 ± 1.22 h
same,Vd/F,"[10]; po, 37.5 mg/day, patients, oral 37.5 mg/day, Day 1, n = 5, mean ± SD",19.6 ± 2.91 L
same,Vd/F,"[10]; po, 37.5 mg/day, patients, oral 37.5 mg/day, Day 28, n = 4, mean ± SD",23.7 ± 3.89 L
same,half-life,"[10]; po, 37.5 mg/day, t 1/2, patients, oral 37.5 mg/day, Day 1, n = 5, mean ± SD",10.1 ± 3.08 h
same,half-life,"[10]; po, 37.5 mg/day, t 1/2, patients, oral 37.5 mg/day, Day 28, n = 4, mean ± SD",9.74 ± 2.69 h
same,concentration at 1 day,"[10]; po, 50 mg/day",671 ng/mL
same,concentration at 28 day,"[10]; po, 50 mg/day",701 ng/mL
same,"Mean maximum plasma concentration, molar equivalent","[10]; patients, 37.5 mg/day, days 1 and 28",3385 to 3440 nmol/L
same,"Mean elimination half‐life, range across dose levels and day measured","[10]; patients, 37.5 and 50 mg, days 1 and 28",10 to 13 h
same,C min (trough plasma concentration),"[10]; patients, oral 37.5 mg/day, Day 1 (n = 7), mean ± SD",608 ± 679 ng/mL
same,CL/F,"[10]; patients, oral 37.5 mg/day, Day 1, n = 5, mean ± SD",1.45 ± 0.53 L/h
same,C min (trough plasma concentration),[10]; [17],890 ± 1173 ng/mL
same,CL/F,[10]; [17],1.56 ± 0.88 L/h
same,"R, accumulation ratio (AUC0–24 on day 28/AUC0–24 on day 1)",[10]; [17],1.57 and 1.57 ± 0.80
same,C min (trough plasma concentration),"[10]; patients, oral 50 mg/day, Day 1 (n = 6), mean ± SD",671 ± 517 ng/mL
same,CL/F,"[10]; patients, oral 50 mg/day, Day 1, n = 5, mean ± SD",1.48 ± 0.97 L/h
same,C min (trough plasma concentration),[10]; [18],701 ± 462 ng/mL
same,CL/F,[10]; [18],1.69 ± 0.47 L/h
same,"R, accumulation ratio (AUC0–24 on day 28/AUC0–24 on day 1)",[10]; [18],1.27 and 1.27 ± 0.37
same,Protein bound,[11],98.5–99.0%
same,Inhibition of phosphorylation of AKT downstream to IGF‐1R or IR,[12],inhibited phosphorylation of AKT
same,inhibition at 0.1 µM,AurB,76.8%
same,inhibition at 0.1 µM,Met,33.8%
same,Inhibition at 100 nmol/L,"AurA; AurA, 100 nmol/L",99.5%
same,inhibition at 0.1 µM,"AurA; read-out: Inhibition at 100 nmol/L, AurA, 100 nmol/L",> 90%
same,inhibition at 0.1 µM,[13],> 90%
